Measured values taken from ChEMBL document CHEMBL5724801, “EUbOPEN Chemogenomics Library - Multiplex” (2024).
Several values for one entry are separate records, joined by “and”; a condition that tells them apart may be missing. Equal values may be shown once.

Test system: HEK-293T
Assay: Multiplex assay against HEK293T
Format: toxicity, cell-based
Conditions: human
How it was run: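 Four dyes were applied at seeding to live cells: Hoechst33342, BioTracker Green Microtubule Cytoskeleton Dye, MitoTracker Red and Annexin V Alexa Fluor 680. Imaging after compound addition used a CQ1 microscope at 37°C and 5% CO2. CellPathfinder machine-learning gating then sorted cells into Hoechst high-intensity objects or normal cells, normal cells into healthy, pyknosed or fragmented nuclei, and pyknosed cells into mitotic or apoptotic, with tubulin, mitochondrial-mass and membrane-permeability phenotypes given as per cents of healthy-nucleus cells.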

[1] = 12 h, 1 µM, compound concentration 1 uM
[2] = 12 h, 10 µM, compound concentration 10 uM
[3] = 24 h, 1 µM, compound concentration 1 uM
[4] = 24 h, 10 µM, compound concentration 10 uM
[5] = 48 h, 1 µM, compound concentration 1 uM
[6] = 48 h, 10 µM, compound concentration 10 uM

Compound: CC(C)(C)c1ccc(CSc2cnn(C(C)(C)C)c(=O)c2Cl)cc1 [PYRIDABEN]
- Population Apoptotic (%) [1]: 51% and 28%
- Population Fragmented Nuclei (%) [1]: 7% and 6%
- Population Healthy Nuclei (%) [1]: 78% and 83%
- Population Hoechst High Intensity Objects (%) [1]: 12% and 8%
- Population Membrane Permeable-Phenotype (%) [1]: 0%
- Population Mitochondria Different-Phenotype (%) [1]: 51% and 63%
- Population Mitotic Cells (%) [1]: 48% and 71%
- Population Normal (%) [1]: 87% and 91%
- Population Pyknosed Nuclei (%) [1]: 14% and 10%
- Population Tubulin-Different-Phenotype (%) [1]: 34% and 30%
- Total Cell Count [1]: 299 and 306
- Population Apoptotic (%) [2]: 56% and 62%
- Population Fragmented Nuclei (%) [2]: 6% and 8%
- Population Healthy Nuclei (%) [2]: 77% and 74%
- Population Hoechst High Intensity Objects (%) [2]: 11% and 17%
- Population Membrane Permeable-Phenotype (%) [2]: 0%
- Population Mitochondria Different-Phenotype (%) [2]: 75% and 81%
- Population Mitotic Cells (%) [2]: 44% and 37%
- Population Normal (%) [2]: 88% and 82%
- Population Pyknosed Nuclei (%) [2]: 15% and 16%
- Population Tubulin-Different-Phenotype (%) [2]: 55% and 38%
- Total Cell Count [2]: 359 and 236
- Population Apoptotic (%) [3]: 33% and 35%
- Population Fragmented Nuclei (%) [3]: 7%
- Population Healthy Nuclei (%) [3]: 80% and 83%
- Population Hoechst High Intensity Objects (%) [3]: 9% and 8%
- Population Membrane Permeable-Phenotype (%) [3]: 0%
- Population Mitochondria Different-Phenotype (%) [3]: 37% and 43%
- Population Mitotic Cells (%) [3]: 66% and 64%
- Population Normal (%) [3]: 90% and 91%
- Population Pyknosed Nuclei (%) [3]: 11% and 8%
- Population Tubulin-Different-Phenotype (%) [3]: 27% and 22%
- Total Cell Count [3]: 373 and 370
- Population Apoptotic (%) [4]: 44% and 46%
- Population Fragmented Nuclei (%) [4]: 7% and 8%
- Population Healthy Nuclei (%) [4]: 79% and 70%
- Population Hoechst High Intensity Objects (%) [4]: 10% and 23%
- Population Membrane Permeable-Phenotype (%) [4]: 0%
- Population Mitochondria Different-Phenotype (%) [4]: 68% and 65%
- Population Mitotic Cells (%) [4]: 55% and 53%
- Population Normal (%) [4]: 89% and 76%
- Population Pyknosed Nuclei (%) [4]: 12% and 21%
- Population Tubulin-Different-Phenotype (%) [4]: 52% and 25%
- Total Cell Count [4]: 386 and 252
- Population Apoptotic (%) [5]: 19% and 30%
- Population Fragmented Nuclei (%) [5]: 11% and 9%
- Population Healthy Nuclei (%) [5]: 80% and 84%
- Population Hoechst High Intensity Objects (%) [5]: 5% and 4%
- Population Membrane Permeable-Phenotype (%) [5]: 0%
- Population Mitochondria Different-Phenotype (%) [5]: 25% and 21%
- Population Mitotic Cells (%) [5]: 80% and 69%
- Population Normal (%) [5]: 94% and 95%
- Population Pyknosed Nuclei (%) [5]: 7% and 6%
- Population Tubulin-Different-Phenotype (%) [5]: 14% and 13%
- Total Cell Count [5]: 585 and 522
- Population Apoptotic (%) [6]: 48% and 64%
- Population Fragmented Nuclei (%) [6]: 8% and 13%
- Population Healthy Nuclei (%) [6]: 79% and 71%
- Population Hoechst High Intensity Objects (%) [6]: 11% and 14%
- Population Membrane Permeable-Phenotype (%) [6]: 0%
- Population Mitochondria Different-Phenotype (%) [6]: 59% and 48%
- Population Mitotic Cells (%) [6]: 51% and 35%
- Population Normal (%) [6]: 88% and 85%
- Population Pyknosed Nuclei (%) [6]: 12% and 14%
- Population Tubulin-Different-Phenotype (%) [6]: 43% and 28%
- Total Cell Count [6]: 424 and 290

Compound: O=C(Nc1ccccc1Br)N[C@@H]1CCN(c2ccc(C(F)(F)F)cn2)C1 [SB-705498]
- Population Apoptotic (%) [1]: 7.52% and 7.03%
- Population Fragmented Nuclei (%) [1]: 0.88% and 1.23%
- Population Hoechst High Intensity Objects (%) [1]: 0.29% and 0%
- Population Membrane Permeable-Phenotype (%) [1]: 0.99% and 0%
- Population Mitochondria Different-Phenotype (%) [1]: 31.53% and 18.75%
- Population Mitotic Cells (%) [1]: 92.48% and 92.97%
- Population Normal (%) [1]: 99.71% and 100%
- Population Pyknosed Nuclei (%) [1]: 39.23% and 79.01%
- Total Cell Count [1]: 340 and 162
- Population Apoptotic (%) [2]: 12.68% and 20.16%
- Population Fragmented Nuclei (%) [2]: 2.69% and 4.05%
- Population Hoechst High Intensity Objects (%) [2]: 1.52% and 0%
- Population Membrane Permeable-Phenotype (%) [2]: 0.9% and 7.69%
- Population Mitochondria Different-Phenotype (%) [2]: 31.53% and 23.08%
- Population Mitotic Cells (%) [2]: 87.32% and 79.84%
- Population Normal (%) [2]: 98.48% and 100%
- Population Pyknosed Nuclei (%) [2]: 54.62% and 87.16%
- Population Tubulin-Different-Phenotype (%) [2]: 17.12% and 46.15%
- Total Cell Count [2]: 264 and 148
- Population Apoptotic (%) [3]: 16.92% and 17.07%
- Population Fragmented Nuclei (%) [3]: 1.6% and 1.17%
- Population Healthy Nuclei (%) [3]: 75.22% and 26.9%
- Population Hoechst High Intensity Objects (%) [3]: 0.18% and 0%
- Population Membrane Permeable-Phenotype (%) [3]: 2.37% and 2.17%
- Population Mitochondria Different-Phenotype (%) [3]: 11.37% and 2.17%
- Population Mitotic Cells (%) [3]: 83.08% and 82.93%
- Population Normal (%) [3]: 99.82% and 100%
- Population Tubulin-Different-Phenotype (%) [3]: 10.9% and 6.52%
- Population Apoptotic (%) [4]: 24.63% and 21.09%
- Population Fragmented Nuclei (%) [4]: 1.27% and 4.24%
- Population Hoechst High Intensity Objects (%) [4]: 0%
- Population Membrane Permeable-Phenotype (%) [4]: 0%
- Population Mitochondria Different-Phenotype (%) [4]: 24.71% and 20%
- Population Mitotic Cells (%) [4]: 75.37% and 78.91%
- Population Normal (%) [4]: 100%
- Population Pyknosed Nuclei (%) [4]: 34.01% and 77.58%
- Population Tubulin-Different-Phenotype (%) [4]: 37.65% and 16.67%
- Total Cell Count [4]: 394 and 165
- Population Apoptotic (%) [5]: 9.6% and 17.81%
- Population Fragmented Nuclei (%) [5]: 2.88% and 0.56%
- Population Healthy Nuclei (%) [5]: 86.22% and 58.66%
- Population Hoechst High Intensity Objects (%) [5]: 0%
- Population Membrane Permeable-Phenotype (%) [5]: 6.98% and 0.95%
- Population Mitochondria Different-Phenotype (%) [5]: 12.34% and 27.62%
- Population Mitotic Cells (%) [5]: 90.4% and 82.19%
- Population Normal (%) [5]: 100%
- Population Fragmented Nuclei (%) [6]: 1.84% and 0.57%
- Population Healthy Nuclei (%) [6]: 83.54% and 53.41%
- Population Hoechst High Intensity Objects (%) [6]: 0%
- Population Membrane Permeable-Phenotype (%) [6]: 4.13% and 5.32%
- Population Mitochondria Different-Phenotype (%) [6]: 29.2% and 45.74%
- Population Mitotic Cells (%) [6]: 95.28% and 80.25%
- Population Normal (%) [6]: 100%
